Compound activity as filed in PubChem BioAssay.
Most compounds without a hit are left out; they make up all but 1.8% or so of the library.
proCasp3 act: activators of human procaspase-3 D3A mutant, primary screen, biochemical, absorbance, PC-3 D3A mutant, single concentration. recombinant procaspase-3 D3A, Ac-DEVD-pNA absorbance 405 nm. 330,000 tested, 0.11% active. activation, % at 8.5 µM;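 active means activation above the mean of all tested compounds plus 3 SD, cut at about 21% in these data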
Target sequence (P42574 whole entry D9A/D28A/D175A): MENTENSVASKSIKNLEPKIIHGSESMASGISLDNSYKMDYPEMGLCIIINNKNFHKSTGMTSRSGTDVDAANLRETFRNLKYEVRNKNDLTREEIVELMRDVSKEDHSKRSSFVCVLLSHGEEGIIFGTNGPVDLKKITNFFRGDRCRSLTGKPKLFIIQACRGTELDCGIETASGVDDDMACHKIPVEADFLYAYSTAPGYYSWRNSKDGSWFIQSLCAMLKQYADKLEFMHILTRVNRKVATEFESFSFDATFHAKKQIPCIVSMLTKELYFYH
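Assay system – Procaspase-3 D3A mutant, all three cleavage aspartates alanine · Controls – DMSO-only low control, 5 µM PC-3 D3A high control · Schedule – 1 h compound preincubation, 2 h substrate hydrolysis at 25 °C · Signal – 405 nm absorbance of p-nitroaniline, reads at 0 and 120 min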
Apaf-1 inh: inhibitors of human Apaf-1 apoptosome, primary screen, biochemical, DEVD-Rh110 fluorescence, uHTS; reconstituted apoptosome caspase-3 activity; inhibition, % at 20 µM; 330,000 tested, 0.71% active; active means inhibition of at least 40% at 20 µM
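Material: cell-free apoptosome with Apaf-1, procaspase-3 and caspase-9; Buffer or medium: Hepes pH 7.5 with detergent and BSA; Reagent: cytochrome c trigger plus (Z-DEVD)2-Rh110 caspase-3 substrate; Times: compound with Apaf-1, dATP, procaspase-3 30 min, then 50 min reaction, room temperature; Technique: Rh110 fluorescence intensity.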
ZTA counter: ZTA (EBV) inhibition in EBNA-1 counter-screen; inhibition, % at 11 µM; AID 2234; 320,000 tested, 0.15% active; P03206; ZTA-DNA binding, fluorescence polarization; in the data active means inhibition above about 33%
GSTO1 counter: inhibitors of recombinant GSTO1, primary screen, counter-screen for RBBP9 inhibitor project, biochemical, fluorescence polarization; Glutathione S-transferase omega-1 (Homo sapiens), P78417; activity-based probe fluorescence polarization; inhibition, % at 5.96 µM; 300,000 tested, 1.1% active; AID 1974, 2009;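 active means inhibition above the campaign mean inhibition plus 3 SD, cut at about 35% in these data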
procasp7 counter: procaspase-7 activators, primary screen, counter-screen for procaspase-3 activator project, biochemical, absorbance, HTS, human; AID 463210, 2010; 330,000 tested, 0.093% active; activation, % at 8.5 µM; Caspase-7 (Homo sapiens), P55210; recombinant procaspase-7, Ac-DEVD-pNA absorbance 405 nm; D23A/D198A/D206A triple mutant, cannot self-cleave; scale: DMSO 0, 5 µM enzyme 100;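 active means percent activation above the screen-wide mean plus 3 SD, cut at about 25% in these data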
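Test system: Procaspase-7 triple mutant (PC-7 D3A). Also added: Ac-DEVD-pNA substrate, 400 µM as added. Schedule: 1 h enzyme–compound preincubation and 2 h substrate reaction, both 25 °C. Signal: p-Nitroaniline absorbance at 405 nm, read at 0 and 120 min. Control set: low DMSO alone, high DMSO plus 5 µM PC-7.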
EBNA-1 inh: EBNA-1 DNA-binding inhibitors, primary screen, biochemical, fluorescence polarization; 300,000 tested, 0.34% active; inhibition, % at 14.8 µM; AID 1950, 2009; in the data active means inhibition above about 28%
Apaf-1 inh conf2: Apaf-1 inhibitors, single-dose retest, confirmation, biochemical, fluorescence, DEVD-Rh110, 20 µM | AID 504614, 2011 | inhibition, % at 20 µM | shares compounds with Apaf-1 inh | 1,800 tested, 25% active | reconstituted apoptosome, caspase-3 DEVD-Rh110 fluorescence;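 active means mean inhibition of at least 40% at 20 µM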
Rh110 quench: Rh110 fluorescence interference by putative Apaf-1 inhibitors, confirmation, artefact control for Apaf-1 inhibitor project, biochemical, 20 µM; activation (fluorescence interference), % at 20 µM; quenched caspase reaction; AID 504615, 2011; shares compounds with Apaf-1 inh; 1,800 tested, under 10 active;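 active means signal rise of 40% or more at 20 µM, treated as a fluorescence artifact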
Numbers stand for hits; n = inactive; x = not tested or not shown.

SMILES | proCasp3 act | Apaf-1 inh | ZTA counter | GSTO1 counter | procasp7 counter | EBNA-1 inh | Apaf-1 inh conf2 | Rh110 quench
CC(NC(=O)CCc1ccccc1)c1ccc2c(c1)OCO2 (configuration not stated) | n | n | n | n | n | n | x | x
COc1ccc(C(=O)N/N=C(\C)c2ccc3c(c2)C2C=CCC2C(c2ccccc2)N3)cc1 (configuration not stated) | n | x | n | n | n | n | x | x
O=C(NCCC(=O)N1CCN(c2cccc(Cl)c2)CC1)c1ccc(Br)cc1 | n | 43.9 | n | x | n | x | n | n
Cc1c(C(=O)NCc2ccc3c(c2)OCO3)sc2nc(-c3ccccc3)cn12 | n | n | n | n | n | n | x | x
C[C@@H]1O[C@@H](Oc2c(-c3ccc(O)c(O)c3)oc3cc(O)cc(O)c3c2=O)[C@H](O)[C@H](O)[C@H]1O | n | n | x | x | n | x | x | x
O=S(=O)(c1cc(F)ccc1F)N1CCN2CCCC2C1 (configuration not stated) | n | n | n | n | n | n | x | x
O=C(NC1CC2CCCC(C1)N2S(=O)(=O)c1ccccc1)c1ccco1 (configuration not stated) | n | 42.1 | n | n | n | n | n | n
C#CCSc1nnc(CNS(=O)(=O)c2ccc(Br)cc2)n1C | n | n | n | n | n | n | x | x
S=C(Nc1ccc(Cl)cc1)Nc1cccc2cnccc12 | n | 83 | n | 38 | n | n | n | n
Cc1ccn2c(NC3CCCCC3)c(-c3cccc(SC4CCCCC4)c3)nc2c1 | n | 40.4 | x | x | n | x | n | n
COc1ccc2c(-c3ccc(OCCN4CCOCC4)cc3)c(-c3ccccc3OC)sc2c1 | n | n | x | x | n | x | x | x
CN(C)c1cccc2c1c(NC(=O)Nc1ccccc1)nn2C | n | 82 | n | n | n | n | n | n
C=CCC[C@@H](Cc1ccc(F)cc1)C(=O)OC[C@@H]1CCCN1C(=O)[C@@H](CC=C)CC(=O)N(CCO)Cc1ccccc1 | n | 48 | x | x | n | x | n | n
Cc1[nH][nH]c(=O)c1C(c1ccc(-c2cccc(C(=O)O)c2)o1)c1c(C)[nH][nH]c1=O | n | 77.6 | n | n | n | n | n | n
Cc1c(N(C)C(=O)COc2ccc3ccccc3c2)c(=O)n(-c2ccccc2)n1C | n | n | n | n | n | n | x | x
CC(C)OC(=O)CSc1nc2c(cc1C#N)CCCCC2 | n | n | n | n | n | n | x | x
